Where “and” joins values, the source holds several entries; their conditions need not be identical. Equal values may be shown once.
System: U2OS
Assay: Multiplex assay against U2OS
Type: toxicity, cell-based
Conditions: human
In short: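 Tubulin, mitochondrial-mass and membrane-permeability phenotypes are per cents of healthy-nucleus cells. Cells were gated by CellPathfinder machine learning into Hoechst high-intensity objects or normal cells, normal cells into healthy, pyknosed or fragmented nuclei, and pyknosed cells into mitotic or apoptotic. Before that, live cells stained at seeding with Hoechst33342, BioTracker Green Microtubule Cytoskeleton Dye, MitoTracker Red and Annexin V Alexa Fluor 680 were imaged on a CQ1 microscope at 37°C and 5% CO2 after compound addition.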

[1] = 12 h, 1 µM, compound concentration 1 uM
[2] = 12 h, 10 µM, compound concentration 10 uM
[3] = 24 h, 1 µM, compound concentration 1 uM
[4] = 24 h, 10 µM, compound concentration 10 uM
[5] = 48 h, 1 µM, compound concentration 1 uM
[6] = 48 h, 10 µM, compound concentration 10 uM

## CN1CCN(c2cc(-c3ccccc3)nc(N)n2)CC1
[1]
  Population Apoptotic (%): 80% and 62%
  Population Fragmented Nuclei (%): 32% and 17%
  Population Healthy Nuclei (%): 61% and 76%
  Population Hoechst High Intensity Objects (%): 2% and 1%
  Population Membrane Permeable-Phenotype (%): 5% and 7%
  Population Mitochondria Different-Phenotype (%): 2% and 5%
  Population Mitotic Cells (%): 20% and 37%
  Population Normal (%): 97% and 98%
  Population Pyknosed Nuclei (%): 6% and 5%
  Population Tubulin-Different-Phenotype (%): 2% and 11%
  Total Cell Count: 235 and 141
[2]
  Population Apoptotic (%): 86% and 73%
  Population Healthy Nuclei (%): 63% and 80%
  Population Hoechst High Intensity Objects (%): 0% and 1%
  Population Membrane Permeable-Phenotype (%): 5% and 10%
  Population Mitochondria Different-Phenotype (%): 3%
  Population Mitotic Cells (%): 13% and 26%
  Population Normal (%): 99% and 98%
  Population Pyknosed Nuclei (%): 6% and 10%
  Population Tubulin-Different-Phenotype (%): 3% and 7%
  Total Cell Count: 252 and 139
[3]
  Population Apoptotic (%): 86% and 80%
  Population Fragmented Nuclei (%): 25% and 21%
  Population Healthy Nuclei (%): 65% and 73%
  Population Hoechst High Intensity Objects (%): 1%
  Population Membrane Permeable-Phenotype (%): 7% and 6%
  Population Mitochondria Different-Phenotype (%): 1%
  Population Mitotic Cells (%): 13% and 20%
  Population Normal (%): 98%
  Population Pyknosed Nuclei (%): 8% and 5%
  Population Tubulin-Different-Phenotype (%): 4% and 9%
  Total Cell Count: 278 and 177
[4]
  Population Apoptotic (%): 100% and 81%
  Population Fragmented Nuclei (%): 23% and 12%
  Population Healthy Nuclei (%): 69% and 80%
  Population Hoechst High Intensity Objects (%): 1% and 2%
  Population Membrane Permeable-Phenotype (%): 9% and 4%
  Population Mitochondria Different-Phenotype (%): 3% and 4%
  Population Mitotic Cells (%): 0% and 18%
  Population Normal (%): 98% and 97%
  Population Pyknosed Nuclei (%): 6%
  Population Tubulin-Different-Phenotype (%): 7% and 2%
  Total Cell Count: 287 and 166
[5]
  Population Apoptotic (%): 83% and 69%
  Population Fragmented Nuclei (%): 21% and 19%
  Population Healthy Nuclei (%): 69% and 75%
  Population Hoechst High Intensity Objects (%): 2% and 3%
  Population Membrane Permeable-Phenotype (%): 5%
  Population Mitochondria Different-Phenotype (%): 1% and 2%
  Population Mitotic Cells (%): 16% and 30%
  Population Normal (%): 97% and 96%
  Population Pyknosed Nuclei (%): 9% and 5%
  Population Tubulin-Different-Phenotype (%): 2% and 7%
  Total Cell Count: 409 and 267
[6]
  Population Apoptotic (%): 100% and 88%
  Population Fragmented Nuclei (%): 19% and 11%
  Population Healthy Nuclei (%): 71% and 78%
  Population Hoechst High Intensity Objects (%): 1%
  Population Membrane Permeable-Phenotype (%): 5% and 2%
  Population Mitochondria Different-Phenotype (%): 3%
  Population Mitotic Cells (%): 0% and 12%
  Population Normal (%): 98%
  Population Pyknosed Nuclei (%): 8% and 10%
  Population Tubulin-Different-Phenotype (%): 6% and 1%
  Total Cell Count: 420 and 254

## OCCCNc1cc(-c2ccnc(Nc3cccc(Cl)c3)n2)ccn1
[1]
  Population Apoptotic (%): 88% and 80%
  Population Fragmented Nuclei (%): 38% and 27%
  Population Healthy Nuclei (%): 52% and 51%
  Population Hoechst High Intensity Objects (%): 3% and 5%
  Population Membrane Permeable-Phenotype (%): 8% and 10%
  Population Mitotic Cells (%): 11% and 20%
  Population Normal (%): 97% and 94%
  Population Pyknosed Nuclei (%): 9% and 20%
  Population Tubulin-Different-Phenotype (%): 4% and 5%
  Total Cell Count: 200 and 76
[2]
  Population Apoptotic (%): 85% and 91%
  Population Fragmented Nuclei (%): 37% and 24%
  Population Healthy Nuclei (%): 56% and 64%
  Population Hoechst High Intensity Objects (%): 4% and 10%
  Population Membrane Permeable-Phenotype (%): 46% and 47%
  Population Mitochondria Different-Phenotype (%): 36% and 51%
  Population Mitotic Cells (%): 14% and 8%
  Population Normal (%): 95% and 89%
  Population Pyknosed Nuclei (%): 6% and 11%
  Population Tubulin-Different-Phenotype (%): 46% and 61%
  Total Cell Count: 237 and 118
[3]
  Population Apoptotic (%): 96% and 94%
  Population Fragmented Nuclei (%): 43% and 40%
  Population Healthy Nuclei (%): 43% and 33%
  Population Hoechst High Intensity Objects (%): 7%
  Population Membrane Permeable-Phenotype (%): 10% and 16%
  Population Mitochondria Different-Phenotype (%): 10% and 25%
  Population Mitotic Cells (%): 4% and 5%
  Population Normal (%): 92%
  Population Pyknosed Nuclei (%): 13% and 25%
  Population Tubulin-Different-Phenotype (%): 6% and 16%
  Total Cell Count: 200 and 77
[4]
  Population Apoptotic (%): 88% and 95%
  Population Fragmented Nuclei (%): 37% and 30%
  Population Healthy Nuclei (%): 50% and 49%
  Population Hoechst High Intensity Objects (%): 11% and 12%
  Population Membrane Permeable-Phenotype (%): 34% and 43%
  Population Mitochondria Different-Phenotype (%): 40% and 54%
  Population Mitotic Cells (%): 12% and 4%
  Population Normal (%): 88% and 87%
  Population Pyknosed Nuclei (%): 12% and 20%
  Population Tubulin-Different-Phenotype (%): 37% and 61%
  Total Cell Count: 229 and 128
[5]
  Population Apoptotic (%): 95% and 100%
  Population Fragmented Nuclei (%): 56% and 59%
  Population Healthy Nuclei (%): 22% and 11%
  Population Hoechst High Intensity Objects (%): 16% and 12%
  Population Membrane Permeable-Phenotype (%): 30%
  Population Mitochondria Different-Phenotype (%): 14% and 20%
  Population Mitotic Cells (%): 4% and 0%
  Population Normal (%): 83% and 87%
  Population Pyknosed Nuclei (%): 21% and 28%
  Population Tubulin-Different-Phenotype (%): 26% and 10%
  Total Cell Count: 227 and 99
[6]
  Population Apoptotic (%): 94% and 96%
  Population Fragmented Nuclei (%): 47% and 50%
  Population Healthy Nuclei (%): 31% and 25%
  Population Hoechst High Intensity Objects (%): 21% and 23%
  Population Membrane Permeable-Phenotype (%): 43% and 65%
  Population Mitochondria Different-Phenotype (%): 45% and 34%
  Population Mitotic Cells (%): 5% and 4%
  Population Normal (%): 78% and 76%
  Population Pyknosed Nuclei (%): 21% and 24%
  Population Tubulin-Different-Phenotype (%): 45% and 65%
  Total Cell Count: 223 and 134

## CN1CCN(c2ccc(Nc3c4ccccc4nc4ccccc34)cc2)CC1.Cl.Cl.O
[1]
  Population Apoptotic (%): 100% and 87%
  Population Fragmented Nuclei (%): 25% and 23%
  Population Healthy Nuclei (%): 65% and 69%
  Population Hoechst High Intensity Objects (%): 0%
  Population Membrane Permeable-Phenotype (%): 19% and 14%
  Population Mitochondria Different-Phenotype (%): 7% and 13%
  Population Mitotic Cells (%): 0% and 12%
  Population Normal (%): 99% and 100%
  Population Pyknosed Nuclei (%): 8% and 7%
  Population Tubulin-Different-Phenotype (%): 17% and 13%
  Total Cell Count: 193 and 107
[2]
  Population Apoptotic (%): 93% and 100%
  Population Fragmented Nuclei (%): 54% and 62%
  Population Healthy Nuclei (%): 38% and 31%
  Population Hoechst High Intensity Objects (%): 0% and 2%
  Population Membrane Permeable-Phenotype (%): 65% and 70%
  Population Mitochondria Different-Phenotype (%): 95% and 100%
  Population Mitotic Cells (%): 6% and 0%
  Population Normal (%): 99% and 97%
  Population Pyknosed Nuclei (%): 7% and 6%
  Population Tubulin-Different-Phenotype (%): 82% and 85%
  Total Cell Count: 213 and 132
[3]
  Population Apoptotic (%): 92% and 100%
  Population Fragmented Nuclei (%): 28% and 29%
  Population Healthy Nuclei (%): 64% and 60%
  Population Hoechst High Intensity Objects (%): 1% and 4%
  Population Membrane Permeable-Phenotype (%): 10% and 5%
  Population Mitochondria Different-Phenotype (%): 6% and 12%
  Population Mitotic Cells (%): 7% and 0%
  Population Normal (%): 98% and 95%
  Population Pyknosed Nuclei (%): 6% and 10%
  Population Tubulin-Different-Phenotype (%): 7% and 6%
  Total Cell Count: 200 and 124
[4]
  Population Apoptotic (%): 100% and 90%
  Population Fragmented Nuclei (%): 46% and 69%
  Population Healthy Nuclei (%): 42% and 23%
  Population Hoechst High Intensity Objects (%): 4% and 10%
  Population Membrane Permeable-Phenotype (%): 85% and 96%
  Population Mitochondria Different-Phenotype (%): 96% and 100%
  Population Mitotic Cells (%): 0% and 10%
  Population Normal (%): 95% and 89%
  Population Pyknosed Nuclei (%): 11% and 7%
  Population Tubulin-Different-Phenotype (%): 90% and 100%
  Total Cell Count: 205 and 148
[5]
  Population Apoptotic (%): 87% and 100%
  Population Fragmented Nuclei (%): 36% and 40%
  Population Healthy Nuclei (%): 52% and 47%
  Population Hoechst High Intensity Objects (%): 4% and 5%
  Population Mitochondria Different-Phenotype (%): 4% and 7%
  Population Mitotic Cells (%): 12% and 0%
  Population Normal (%): 95% and 94%
  Population Pyknosed Nuclei (%): 10% and 12%
  Population Tubulin-Different-Phenotype (%): 3% and 9%
  Total Cell Count: 231 and 147
[6]
  Population Apoptotic (%): 96% and 100%
  Population Fragmented Nuclei (%): 53% and 76%
  Population Healthy Nuclei (%): 30% and 19%
  Population Hoechst High Intensity Objects (%): 18% and 15%
  Population Membrane Permeable-Phenotype (%): 91% and 100%
  Population Mitochondria Different-Phenotype (%): 90% and 96%
  Population Mitotic Cells (%): 3% and 0%
  Population Normal (%): 81% and 84%
  Population Tubulin-Different-Phenotype (%): 93% and 100%
  Total Cell Count: 243 and 173

Source: ChEMBL document CHEMBL5724801, “EUbOPEN Chemogenomics Library - Multiplex” (2024)
